This note sets out measurements from ChEMBL document CHEMBL3526151, “Reversible disulfide formation of the glutamate carboxypeptidase II inhibitor E2072 results in prolonged systemic exposures in vivo” (Drug Metab Dispos, 2012).

SMILES strings stand for the structures.

Common to all, as to format: ADME, organism-based
Data set [1] in a line: AUC(0 to infinity) in Sprague-Dawley rat at 5 mg/kg, iv by LC-MS/MS analysis. More on the design: dose 5 mg/kg, route intravenous, time infinity. Conditions: plasma. In short, it runs like this: (§1)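 Male Sprague-Dawley rats (n = 5) given the homodisulfide intravenously at 5 mg/kg. Blood collected up to 7 days into heparin/NEM tubes. Plasma analyzed by LC-MS/MS for both monomer and dimer. Noncompartmental AUC, Cl and Vd calculated. Mean ± S.D.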

Data set [2] in a line: AUC(0 to last) in Sprague-Dawley rat at 5 mg/kg, iv by LC-MS/MS analysis. Particulars: plasma. More on the design: time 0 - last, dose 5 mg/kg, route intravenous. In short, it runs like this: as §1
Data set [3] in a line: Elimination half life in Sprague-Dawley rat at 5 mg/kg, iv by LC-MS/MS analysis. More on the design: dose 5 mg/kg, route intravenous. Conditions: in vivo, read-out: beta t1/2 (converted). The gist of the method:
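Male Sprague-Dawley rats received a single IV dose of either 10 mg/kg parent drug (n = 6) or 5 mg/kg homodisulfide (n = 5), in 50 mM HEPES-buffered saline, pH 7.4. Blood was collected into NEM-containing heparinized tubes for up to 7 days. Parent drug and homodisulfide in plasma were quantified by LC-MS/MS. Terminal t1/2β was calculated as 0.693/λz.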

Data set [4] in a line: Clearance in Sprague-Dawley rat at 5 mg/kg, iv by LC-MS/MS analysis. Particulars: in vivo. More on the design: dose 5 mg/kg, route intravenous. In short, it runs like this:
as §1

Data set [5] is described as follows: Tmax in Sprague-Dawley rat at 5 mg/kg, iv by LC-MS/MS analysis. The arrangement: dose 5 mg/kg, route intravenous. Particulars: in vivo.
Data set [6] in a line: Cmax in Sprague-Dawley rat at 5 mg/kg, iv by LC-MS/MS analysis. Particulars: in vivo. More on the design: dose 5 mg/kg, route intravenous. In short, it runs like this: as §1
Data set [7] can be described thus: Volume of distribution in Sprague-Dawley rat at 5 mg/kg, iv by LC-MS/MS analysis. The arrangement: dose 5 mg/kg, route intravenous. Conditions: in vivo.

Consider `O=C(O)c1cccc(-c2cccc(CCSSCCc3cccc(-c4cccc(C(=O)O)c4)c3C(=O)O)c2C(=O)O)c1`, for which, in data set [1], the AUC(0-inf) is 3540 µg·h/mL. In data set [2], this compound displayed an AUC(0-t) of 2490 µg·h/mL. Besides, the half-life in data set [3] is 4.21 days. The compound also gave a clearance in data set [4] of 1.5 mL/h/kg. In addition, the Tmax in data set [5] was found to be 6.6 min. In data set [6], this compound came in with a Cmax of 104 µg/mL. In data set [7], the Vd stood at 209 L/kg.

By AUC(0-inf) is commonly meant total exposure, with the tail of the curve extrapolated. Read a low AUC(0-inf) as less exposure. In general, AUC(0-t) refers to exposure summed from dosing to a finite time, without extrapolation to infinity. A lower AUC(0-t) goes with low exposure. A word on the clearance: it is the volume of plasma or blood freed of the substance per unit of time. The term Tmax denotes the time at which the peak concentration occurs. Broadly, the Cmax is the highest concentration seen after dosing. By Vd is commonly meant the apparent volume that relates the amount in the body to the concentration in plasma or blood. A high value points to extensive tissue distribution.
